Compounds with a hit are over-represented: about 3% of the library has one in this group of screens.
TRPC6 inhibitor – blocks the mouse TRPC6 cation channel | HEK293-TRPC6, membrane potential dye, ACh-evoked depolarization; active compounds read low | B-score at 10 µM | AID 2553 | Q61143 | actives 1.1% (n = 310,000);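 active means B-score under library mean minus 3 SD, initial fluorescence not abnormally high, positive integrated signal ratio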;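 further: B-score derived from integrated fluorescence ratio over the kinetic read; more negative B-score means stronger inhibition of depolarization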
Target sequence (Q61143 whole entry, looked up): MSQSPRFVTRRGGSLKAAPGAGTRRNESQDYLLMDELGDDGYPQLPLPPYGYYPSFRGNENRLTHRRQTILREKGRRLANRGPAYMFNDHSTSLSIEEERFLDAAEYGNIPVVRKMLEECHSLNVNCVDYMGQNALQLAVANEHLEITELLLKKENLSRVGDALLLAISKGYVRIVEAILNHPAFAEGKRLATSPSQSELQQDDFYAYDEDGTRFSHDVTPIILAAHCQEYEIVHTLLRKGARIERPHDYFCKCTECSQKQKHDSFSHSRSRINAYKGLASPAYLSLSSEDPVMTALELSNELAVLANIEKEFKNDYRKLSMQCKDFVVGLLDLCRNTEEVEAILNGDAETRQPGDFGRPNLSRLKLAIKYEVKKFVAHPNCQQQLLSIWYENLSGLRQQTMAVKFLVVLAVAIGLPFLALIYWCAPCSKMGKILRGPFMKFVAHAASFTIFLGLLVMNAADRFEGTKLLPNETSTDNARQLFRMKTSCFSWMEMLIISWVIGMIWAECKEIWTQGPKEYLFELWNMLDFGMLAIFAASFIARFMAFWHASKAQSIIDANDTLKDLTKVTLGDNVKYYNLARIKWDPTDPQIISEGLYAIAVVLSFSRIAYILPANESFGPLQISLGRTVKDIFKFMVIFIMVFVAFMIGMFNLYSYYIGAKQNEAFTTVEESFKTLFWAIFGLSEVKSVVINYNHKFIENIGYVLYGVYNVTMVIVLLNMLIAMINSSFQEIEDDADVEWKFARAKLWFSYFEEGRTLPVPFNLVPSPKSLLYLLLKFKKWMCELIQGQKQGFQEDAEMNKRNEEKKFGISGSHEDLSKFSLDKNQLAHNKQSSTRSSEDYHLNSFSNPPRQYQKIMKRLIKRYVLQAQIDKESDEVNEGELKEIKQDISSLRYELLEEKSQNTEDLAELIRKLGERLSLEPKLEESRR
TRPC6 act – activates the mouse TRPC6 cation channel; Q61143; HEK293-TRPC6 membrane potential dye fluorescence; active compounds read high; B-score at 10 µM; actives 0.13% (n = 310,000);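 active means B-score of the integrated fluorescence ratio above library mean plus 3 SD, and starting fluorescence ratio within library mean plus 5 SD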;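 further: higher score means more depolarization so channel activation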
Kir21 inh – inhibitors of mouse Kir2.1 inward-rectifier potassium channel; HEK293-Kir2.1, FluxOR thallium flux fluorescence; active compounds read low; B-score at 10 µM; actives 0.85% (n = 310,000); AID 1672;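 active means fluorescence ratio B-score at or below minus 3 SD of library scores, with starting-brightness B-score within 2 SD, cut at about -4.2 in these data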;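 further: channel flux triggered by added potassium and thallium sulfate stimulus; B-score of peak minus minimum fluorescence over baseline after thallium stimulus; more negative B-score means stronger Kir2.1 block with less thallium influx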
TRPC4 PAM – allosteric potentiators of mouse TRPC4 channel. Q9QUQ5. HEK293 TRPC4beta/mu-opioid, DAMGO EC20, Fluo-4 Ca2+ flux; active compounds read high. B-score at 10 µM. actives 0.42% (n = 310,000);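 active means B-score of calcium response area above 5 SD of library B-scores, with initial fluorescence ratio within 5 SD of library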;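 further: B-score of integrated fluorescence ratio over time as area under calcium response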
TRPC4 block – TRPC4 (mouse) channel inhibition. HEK293 TRPC4beta/mu-opioid, DAMGO-evoked Fluo4 calcium flux; active compounds read low. B-score at 10 µM. actives 0.39% (n = 300,000). AID 2247;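 active means B-score over 3 SD under the library average, no early fluorescence shift, positive overall ratio signal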
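material = TRPC4beta/mu-opioid receptor HEK293 cell line | probe or stimulus = sequential submaximal and maximal DAMGO stimulation | compound dosing = one concentration per compound | measured by = Fluo4 Ca2+ flux fluorescence | evaluation = integrated fluorescence ratio relative to baseline, converted to per-well B score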
TRPC4 agonist – activators of mouse TRPC4 channel. B-score at 10 µM. actives 0.49% (n = 310,000). HEK293 TRPC4beta/mu-opioid, Fluo4 calcium fluorescence; active compounds read high. Q9QUQ5;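 active means B-score above 5 SD of library B-scores, and initial fluorescence ratio not above library mean plus 5 SD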;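 further: positive B-score marks a calcium rise read as TRPC4 activation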
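Test system: HEK293 cells stably co-expressing mouse TRPC4beta and mu-opioid receptor | Schedule: Fluo4 dye loading 45 min at room temperature, 110 s recording | Measured by: Kinetic Fluo4 calcium fluorescence, 5 s baseline at 1 Hz | Evaluation: B score of integrated ratio | Controls: Buffer (low) and maximal DAMGO (high)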
Starred values were filed as active, the others as inactive; i = inactive.

SMILES	TRPC6 inhibitor	TRPC6 act	Kir21 inh	TRPC4 PAM	TRPC4 block	TRPC4 agonist
COC(=O)c1[nH]c2ccc(C)cc2c1NC(=O)CCN1CCN(C2CCCCC2)CC1	i	i	0.04	i	i	i
OCCCNc1nc(-c2ccccc2)c2cc(Br)ccc2n1	i	i	-2.3	i	i	i
OC(CNC1CCCc2ccccc21)COc1c(Cl)cccc1Cl (stereo not drawn)	i	i	-8.9*	i	-5*	44*
C/C(=C\c1ccccc1)CN1CCN(C(C)C)C(CCO)C1 (stereo not drawn)	i	i	1.2	i	i	i
CCN(C(=O)COC(=O)c1ccc(Cl)c(N)c1)C1CCS(=O)(=O)C1 (stereo not drawn)	i	i	1.8	i	i	i
Cc1ccccc1CN(C)CC(=O)Nc1ccccc1-c1ccccc1	i	i	-5.6*	i	i	i
CCCc1ccc2oc(C(=O)NCCN3CCCC(C(N)=O)C3)c(C)c2c1 (stereo not drawn)	i	i	-1.3	13*	i	i
OCCNc1nc(NCc2ccccc2)c2ccccc2n1	i	i	-0.57	i	-6*	i
O=C(COC(=O)c1cc([N+](=O)[O-])ccc1N1CCOCC1)Nc1cccc(F)c1	i	i	1.8	i	i	i
CCN(CCO)Cc1csc2ccc(Br)cc12	i	i	-0.79	18*	i	i
CNCC(=O)N1CCN(c2ncc(C(F)(F)F)cc2Cl)CC1	i	i	0.15	i	i	189*
Oc1ccc(-c2csc(-c3ccccc3)n2)cc1O	i	i	2.2	i	-6*	i
CC(c1cccs1)N(C)Cc1nc(CCc2ccccc2)no1 (stereo not drawn)	i	i	0.26	i	i	i
COc1ccc(C(C)NC(=O)Cc2cccs2)cc1OC (stereo not drawn)	i	i	0.21	i	i	i
CC(C)(C(N)=O)N1CCN(c2ncc(C(F)(F)F)cc2Cl)CC1	i	i	-3.2	i	i	61*
CCn1c(COc2ccc(Cl)cc2)nnc1SCc1ccc(C#N)cc1	i	i	-4.8*	i	i	i
Cc1[nH]c2c(ccc3ccccc32)c1C1C(CCN)C1(C)C (stereo not drawn)	i	i	-4.1	i	i	70*
CCCN(CC(=O)Nc1ccccc1C)C(=O)CC(NC(=O)c1ccccc1)c1ccccc1 (stereo not drawn)	i	i	0	i	i	i
COc1cc(C(=O)Nc2cc3c(cc2N2CCCCC2)n(C)c(=O)n3C)cc(OC)c1OC	i	i	0.2	i	i	i
COc1ccc2nc(SCCOC(=O)Nc3ccc(Cl)cc3)nc(C)c2c1	i	i	-5.7*	i	i	i
CCCN1CCC(NC(=O)C2CCCCC2C(=O)O)CC1 (stereo not drawn)	i	i	0.11	i	i	i
Nc1c2c(nc3ccccc13)CCCC2	-5.3*	i	0.11	i	i	i
CCOP(=O)(OCC)c1nc(-c2ccccc2Cl)oc1N1CCOCC1	i	i	0.64	i	i	i
COc1ccc(NC(=O)C(CC(=O)O)C(C)c2ccccc2)cc1 (stereo not drawn)	i	i	-0.54	i	i	i
CC(CN1CCN(Cc2ccccc2)CC1)c1ccccc1 (stereo not drawn)	i	i	0.32	i	i	i
SMILES	TRPC6 inhibitor	TRPC6 act	Kir21 inh	TRPC4 PAM	TRPC4 block	TRPC4 agonist
CCOC(=O)c1c(CSc2ccccc2)n(C)c2ccc(O)c(CN3CCN(C)CC3)c12	i	i	-4.9*	i	i	i
CN(C)C(=O)c1c(NC(=O)c2ccccc2)sc2c1CCC2	i	i	-0.96	i	i	i
COCCN(C(=O)CSc1n[nH]c(-c2ccccc2)n1)c1c(N)n(CC(C)C)c(=O)[nH]c1=O	i	i	1.2	i	i	i
CC(C)(C)c1cc(CCC(=O)NCc2cccnc2)cc(C(C)(C)C)c1O	i	i	-5.1*	i	i	i
COc1cc(C(Nc2ccccn2)c2c(NC(=O)c3ccco3)sc(C)c2C)cc(OC)c1OC (stereo not drawn)	i	i	0.4	i	i	i
O=C(Cn1c(CO)nc2ccccc21)Nc1ccccc1Cl	i	i	-9.4*	i	i	i
CC(C)CC(C(=O)NC1CCCCC1)N(Cc1ccccc1)C(=O)c1snc(C(N)=O)c1N (stereo not drawn)	i	i	-2.2	i	i	i
NC(N)=N/N=C/c1ccc(OCc2ccccc2)cc1	i	i	-11*	i	i	i
c1ccc(-c2nc(NCc3ccco3)c3ccccc3n2)nc1	i	i	-1.1	i	-6*	i
O=C(CSc1ccccn1)N1CCN(C(=O)CSc2ccccn2)CC1	i	i	-1.8	i	i	i
COc1ccc(CC(=O)N(C)Cc2ccc(Cl)cc2)cc1S(=O)(=O)N1CCOCC1	i	i	0.04	i	i	i
Cc1cccc(NC(=O)CNC(=O)CN2C(=O)NC3(CCCCC3C)C2=O)c1C (stereo not drawn)	i	i	-0.2	17*	i	i
COc1ccc(C2CC(c3ccccc3)Nc3nc(NC(=O)c4cccs4)nn32)cc1 (stereo not drawn)	i	i	1.9	i	-6*	i
O=C1C2C3C=CC(CC3)C2C(=O)N1c1cccc(Br)c1 (stereo not drawn)	i	i	0.6	i	i	i
COc1ccc(-c2nc(SC(CC(=O)NCCN3CCOCC3)c3cccs3)n[nH]2)cc1 (stereo not drawn)	i	i	0.14	i	i	i
O=S(=O)(/C(=C/c1ccc(C(F)(F)F)cc1)c1nc2ccccc2[nH]1)c1ccccc1	i	i	-7.6*	i	i	i
CC(=O)N(CN1C(=O)c2ccccc2C1=O)c1ccc2c(c1)oc1ccccc12	i	i	0.15	i	i	i
O=C(c1cccc(S(=O)(=O)N2CCCC2)c1)N1CCN(c2ccccc2F)CC1	i	i	0.32	i	i	i
O=C(COC(=O)c1ccc(NS(=O)(=O)c2ccc(F)c(F)c2)cc1)NCC1CCCO1 (stereo not drawn)	i	i	0.78	i	i	i
CC(C)n1c(NCc2ccccc2O)nc2ccccc21	i	i	-2.9	i	-6*	i
CCOC(=O)c1ccc(S(=O)(=O)N2CC(=O)Nc3ccccc32)cc1	i	i	0.09	i	i	i
CC(=O)C1=C(O)C(=O)N(Cc2ccccc2)C1c1ccc([N+](=O)[O-])cc1 (stereo not drawn)	i	i	0.03	i	-6*	i

Screening results deposited in PubChem by Johns Hopkins Ion Channel Center.
